An excerpt weighted towards active compounds, which were near 2.7% of everything screened.
ARFGAP1 inhibitor – inhibitors of rat ARFGAP1 GAP activity, primary screen, biochemical, fluorescence polarization, GDP tracer | ADP-ribosylation factor GTPase-activating protein 1 (Rattus norvegicus), Q62848 | Arfgap1-stimulated ARF1 GTP hydrolysis, GDP FP detection | hit rate 0.26% among 360,000 | inhibition, % at 16.5 µM;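 active means inhibition above a per-plate limit, mean inhibition of low control wells plus 3 SD, cut at about 25% in these data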;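 further: 0% = DMSO wells with enzyme and 100% = wells lacking Arfgap1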
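Repeats: one replicate per compound; assay system: rat Arfgap1 catalytic domain, aa 1-136; times: enzyme reaction 120 min at 25 °C after 20 min preincubation; detection: FP of antibody-bound GDP Alexa 633 tracer, ex 620/em 688 nm; benchmarks: high control wells lacking Arfgap1, low control full reaction with DMSO; reagent: human ARF1(Δ1-17)-GTP substrate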
sPLA2-III inh – human group III sPLA2 inhibitors, primary screen, biochemical, QFRET, BODIPY PC-A2 liposome substrate | AID 743126, 2013 | hit rate 0.56% among 370,000 | inhibition, % at 12.2 µM | QFRET BODIPY PC-A2 liposome hydrolysis, fluorescence;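 active means inhibition above mean plus 3 SD of compounds lying within the high and low control bounds, cut at about 19% in these data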;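 further: 0% = median of test compound wells and 100% = no enzyme DMSO wells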
bovine MsrA act – bovine MsrA enzyme activators, primary screen, biochemical, absorbance, HTS; Methionine sulfoxide reductase A (Bos taurus); purified bovine MsrA, absorbance read-out; activation, % at 10.6 µM; hit rate 0.3% among 360,000; AID 602163, 2012; in the data active means activation above about 7.5%;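 further: 0% = vehicle and 100% = reference activator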
NR1D1 modulator – modulators of Rev-erb alpha DNA binding, primary screen, biochemical, FITC-DNA, fluorescence polarization, uHTS | Nuclear receptor subfamily 1 group D member 1 (Homo sapiens), P20393 | Rev-erbα–FITC-DNA binding, 90 min | activity, % at 10 µM | hit rate 0.79% among 370,000 | AID 1259318, 2017;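 active means activity above about 14%, limit read from the data; passing the limit was not always enough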;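 further: 0% = DMSO wells with 35 nM protein and 100% = DMSO wells with 750 nM protein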
Target sequence (P20393 whole entry, looked up): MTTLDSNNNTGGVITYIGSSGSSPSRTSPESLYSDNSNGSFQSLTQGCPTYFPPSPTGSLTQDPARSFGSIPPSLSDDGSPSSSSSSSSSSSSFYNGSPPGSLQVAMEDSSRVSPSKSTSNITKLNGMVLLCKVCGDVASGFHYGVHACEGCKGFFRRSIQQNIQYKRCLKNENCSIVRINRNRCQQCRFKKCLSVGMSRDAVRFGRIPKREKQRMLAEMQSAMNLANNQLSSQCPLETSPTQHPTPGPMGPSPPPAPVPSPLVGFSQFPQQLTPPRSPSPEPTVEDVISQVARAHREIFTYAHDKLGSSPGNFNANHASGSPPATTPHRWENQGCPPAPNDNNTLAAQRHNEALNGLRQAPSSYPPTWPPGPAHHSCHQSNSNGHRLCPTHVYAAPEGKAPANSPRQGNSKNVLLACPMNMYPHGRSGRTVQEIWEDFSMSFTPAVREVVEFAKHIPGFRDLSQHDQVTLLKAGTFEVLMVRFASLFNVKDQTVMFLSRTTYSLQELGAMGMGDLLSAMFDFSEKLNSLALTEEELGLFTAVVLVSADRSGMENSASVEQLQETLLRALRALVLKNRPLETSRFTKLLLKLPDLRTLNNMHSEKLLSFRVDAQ
MsrA inhibitor – bovine MsrA enzyme inhibitors, primary screen, biochemical, absorbance, HTS; inhibition, % at 15.5 µM; hit rate 0.75% among 360,000; Methionine sulfoxide reductase A (Bos taurus); purified bovine MsrA, absorbance read-out; in the data active means inhibition above about 4.5%;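 further: 0% = vehicle wells with enzyme and 100% = reference inhibitor wells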
ASAP1 GAP inh – inhibitors of human ASAP1 ArfGAP activity, primary screen, biochemical, fluorescence polarization; Arf-GAP with SH3 domain, ANK repeat and PH domain-containing protein 1 (Homo sapiens), …; ASAP1-stimulated ARF1 GTP hydrolysis, GDP FP detection; inhibition, % at 16.5 µM; hit rate 0.19% among 360,000; AID 624377, 2012; in the data active means inhibition above about 25%;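 further: 0% = vehicle with enzyme and substrate and 100% = no enzyme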
NR1D1 mod conf – modulators of Rev-erb alpha DNA binding, confirmation, biochemical, FITC-DNA, fluorescence polarization, single point; shares compounds with NR1D1 modulator; 90 min; activation, % at 25 µM; hit rate 61% among 3,000; AID 1259319, 2017;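 active means activation at or above a set limit, or at least 3 SD above the negative control mean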;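 further: 0% = 35 nM protein with DMSO and 100% = 750 nM protein high control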
Numbers without * were called inactive; x = not tested or not shown.

SMILES | ARFGAP1 inhibitor | sPLA2-III inh | bovine MsrA act | NR1D1 modulator | MsrA inhibitor | ASAP1 GAP inh | NR1D1 mod conf
O=C(Cn1cc(C(F)(F)F)cc(Cl)c1=O)Nc1cc(Cl)cc(Cl)c1 | 2 | -1 | -8 | 59* | 0 | 4 | 27*
O=S(=O)(NCCOc1ccccc1F)c1cccc(Br)c1 | -7 | -22 | -6 | 18* | 0 | 8 | 2
C[C@H]1CC2C([C@@H](O)C[C@@]3(C)C2CC[C@]3(O)C(=O)CO)[C@@]2(C)C=CC(=O)C=C12 (stereo partly drawn) | x | x | x | 2 | x | x | x
O=C(Nc1ccccc1N1CCCCC1)c1ccc(Cl)c([N+](=O)[O-])c1 | -4 | 4 | -14 | 5 | 0 | 8 | x
Cc1cnc(NC(=O)c2ccc3c(c2)OCCO3)s1 | -23 | 0 | -3 | 4 | 1 | -9 | x
C=CCN1[C@H](C)COc2cccc(N3CCCC3)c2S1(=O)=O | x | 8 | x | -2 | x | x | x
CC1CCC2(CC1)CCN(CCCOC(=O)Nc1cccc(C(F)(F)F)c1)C2=O (stereo not drawn) | x | 0 | x | 6 | x | x | x
COC(=O)[C@]12C[C@H](CC(=O)NCc3cccc(C(F)(F)F)c3)C(=O)N(Cc3ccco3)C1=C[C@H](C1CCCC1)O[C@@H]2C | x | -17 | x | -2 | x | x | x
CCOC(=O)/C(=C\C=C1/Sc2ccccc2N1CC)C(C)=O | -4 | -21 | -3 | 27* | -1 | -9 | 6
Cc1cccc(Nc2nc3c(S(=O)(=O)c4ccccc4)nnn3c3ccccc23)c1 | -2 | -2 | -2 | 39* | 0 | 0 | 8
COc1ccc(C(C#N)=Cc2ccc(N(C)CCC#N)cc2)cc1 | 1 | -2 | -4 | 10 | 2 | -2 | x
COc1ccc(N/C=C/C(=O)c2ccc(OC)c(OC)c2)cc1 | -3 | -22 | -4 | -6 | 2 | -10 | x
CSc1ccc(-c2csc(N3CCC(C(N)=O)CC3)n2)cc1 | x | 2 | x | -3 | x | x | x
COc1ccc2c(c1)c(=O)oc1c(C)c(OCC(=O)N3CCc4ccccc4C3)ccc12 | 15 | 5 | -4 | 20* | 0 | 19 | -10
CN(C)C(CNC(=O)C1CC(=O)N(c2cccc(C(F)(F)F)c2)C1)c1ccccc1 (stereo not drawn) | 5 | 1 | -6 | -2 | -1 | 4 | x
Cc1ccccc1CNC(=O)c1cccc2c1C(=O)N(Cc1cccnc1)C2 | x | 11 | x | -2 | x | x | x
CCCC1CCC2(CCCN2CCOC(=O)Nc2ccc(Br)cc2)CC1 (stereo not drawn) | x | -1 | x | -2 | x | x | x
COc1cc(NC(=O)c2ccc(-c3ccc(F)c(F)c3)c3ccoc23)cc(OC)c1OC | 3 | -7 | -6 | 18* | 1 | -4 | -1
CCCC(=O)Nc1ccc(-c2nc3cc(C)ccc3o2)cc1 | 16 | -22 | -2 | 6 | 2 | -17 | x
COc1ccc(C(=O)OCC(=O)Nc2nc3c(F)c(F)c(F)cc3s2)cc1OC | -10 | 1 | -3 | 20* | -1 | 3 | 3
Cc1nc(NC(=O)C2CC2)sc1C(=O)Nc1ccc(Br)cc1 | -2 | 3 | -3 | 38* | 0 | -16 | 27*
COc1ccc(CCNC(=O)CSc2nc(N)c(C#N)c(-c3cccs3)c2C#N)cc1OC | -15 | 2 | -3 | 37* | 3 | -7 | 23*
O=c1[nH]c(CSc2ncnc3sc(-c4ccccc4)cc23)nc2ccccc12 | 1 | -5 | -3 | 39* | -1 | 4 | 4
Cc1nnc(NC(=O)c2oc3c(ccc4ccccc43)c2C)s1 | 4 | -3 | -12 | 39* | -1 | 1 | 29*
Cc1cc(NC(=O)CSc2cc(C)c3ccccc3n2)no1 | -5 | 12 | -2 | 23* | 1 | 0 | 4
SMILES | ARFGAP1 inhibitor | sPLA2-III inh | bovine MsrA act | NR1D1 modulator | MsrA inhibitor | ASAP1 GAP inh | NR1D1 mod conf
NC(=O)C1CSSCCC(=O)NC(CCCCN=C(N)N)C(=O)NCC(=O)NC(CC(=O)O)C(=O)NC(Cc2c[nH]c3ccccc23)C(=O)N2CCCC2C(=O)N1 (stereo not drawn) | x | x | x | -1 | x | x | x
COc1ccc(S(=O)(=O)N2CCN(CC(=O)NC(C)c3cccs3)CC2)cc1 (stereo not drawn) | 3 | 2 | -1 | 2 | 1 | -3 | x
CCCC[C@H](C)C[C@H](O)/C=C/[C@H]1[C@H](O)CC(=O)[C@@H]1CCCC/C=C/C(=O)O | x | x | x | -4 | x | x | x
COc1ccccc1C(=O)Nc1nc2ccc(S(C)(=O)=O)cc2s1 | -3 | 0 | -4 | 49* | 0 | 0 | 31*
CCOC(=O)Nc1ccc2c(c1)[C@@]1(CC(=O)N(CC(C)C)C1c1ccccc1)C(=O)N2C (stereo partly drawn) | x | -2 | x | 11 | x | x | x
Cc1c(C(=O)N2CCN(Cc3ccc4c(c3)OCO4)CC2)sc2ncnc(N3CCN(c4ccccc4F)CC3)c12 | 23 | 0 | -3 | 22* | 2 | 18 | 18*
Cc1ccc(-c2csc(NC(=S)NC(=O)c3ccco3)n2)cc1 | -7 | 16 | -2 | -4 | 0 | 14 | x
COc1ccccc1C(=O)NNC(=S)NC(=O)c1cc(OC)c(OC)c(OC)c1 | -10 | 7 | -10 | -5 | 0 | -16 | x
COc1ccccc1OCC(=O)Nc1ccc2c(c1)OCO2 | 1 | 0 | -2 | -6 | 0 | 13 | x
CC1CN(C(=O)/C=C/c2ccccc2[N+](=O)[O-])CC(C)O1 (stereo not drawn) | 8 | 5 | -5 | 18* | 4 | 2 | -4
CCSc1nc2sc3c(c2c(=O)n1-c1ccccc1)CCN(C)C3 | 14 | -4 | -3 | -2 | 2 | -5 | x
CNC(=O)c1ccc(Nc2nc(-c3ccccc3)nc3ccccc23)cc1 | 6 | -5 | -4 | 1 | 2 | 5 | x
CCOc1ccc(-c2csc(NC(=O)c3cccc(N4C(=O)CCC4=O)c3)n2)cc1 | 12 | 2 | -13 | 24* | 1 | 12 | 14*
Cc1ccc(-c2nc3c(c(=O)c4ccccc4n3C)c(=O)n2-c2ccccc2)cc1 | -3 | 10 | -3 | 26* | 0 | -10 | 19*
CC(Nc1cc(N2CCNCC2)ccc1[N+](=O)[O-])c1ccccc1 (stereo not drawn) | 9 | -3 | 1 | -1 | 3 | -2 | x
